From paper PMC4120670 (Kidney International, 2014)

How the values were obtained:
OCT2 = target: T1, OCT2 (Homo sapiens, UniProt O15244); test: Inhibition of OCT2 transport of tetraethylammonium; assay type: cell-based
T1 sequence (O15244 1-555): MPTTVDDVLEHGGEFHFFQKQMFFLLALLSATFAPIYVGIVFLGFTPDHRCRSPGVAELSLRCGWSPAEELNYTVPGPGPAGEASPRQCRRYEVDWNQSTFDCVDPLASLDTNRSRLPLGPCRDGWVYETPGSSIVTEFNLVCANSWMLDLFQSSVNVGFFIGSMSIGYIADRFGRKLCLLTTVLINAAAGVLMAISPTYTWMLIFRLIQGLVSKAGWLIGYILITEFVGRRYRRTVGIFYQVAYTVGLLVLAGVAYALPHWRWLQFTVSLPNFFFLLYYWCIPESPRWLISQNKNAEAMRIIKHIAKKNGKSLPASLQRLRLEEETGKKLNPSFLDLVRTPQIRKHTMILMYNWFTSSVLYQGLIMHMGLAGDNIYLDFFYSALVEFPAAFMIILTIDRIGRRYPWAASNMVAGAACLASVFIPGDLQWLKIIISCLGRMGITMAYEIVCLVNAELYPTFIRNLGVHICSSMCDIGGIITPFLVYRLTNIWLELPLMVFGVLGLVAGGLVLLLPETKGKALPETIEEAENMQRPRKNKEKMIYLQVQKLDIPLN

OAT3 [1] = target: T2, OAT3 (Homo sapiens, UniProt Q8TCC7); assay type: cell-based; details: transiently transfected HEK293 cells; data not shown
T2 sequence (Q8TCC7 1-542): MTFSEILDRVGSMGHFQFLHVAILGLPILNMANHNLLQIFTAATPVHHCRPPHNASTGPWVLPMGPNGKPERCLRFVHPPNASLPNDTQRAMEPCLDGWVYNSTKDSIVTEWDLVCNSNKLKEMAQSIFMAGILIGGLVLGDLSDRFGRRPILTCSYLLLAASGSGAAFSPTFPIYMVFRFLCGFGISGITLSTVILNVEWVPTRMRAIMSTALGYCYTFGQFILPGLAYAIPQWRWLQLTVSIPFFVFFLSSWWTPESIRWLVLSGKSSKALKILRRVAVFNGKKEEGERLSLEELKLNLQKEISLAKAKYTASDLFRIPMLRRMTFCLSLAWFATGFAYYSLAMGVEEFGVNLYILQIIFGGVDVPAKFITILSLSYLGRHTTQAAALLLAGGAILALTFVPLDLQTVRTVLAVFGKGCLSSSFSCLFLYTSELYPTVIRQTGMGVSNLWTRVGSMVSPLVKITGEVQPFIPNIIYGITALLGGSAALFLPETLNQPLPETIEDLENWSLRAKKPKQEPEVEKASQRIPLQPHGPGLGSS

MATE1 = target: T3, MATE1 (Homo sapiens, UniProt Q96FL8); test: Creatinine transport by MATE1 in transiently transfected MDCKII cells; assay type: cell-based
T3 sequence (Q96FL8 1-570): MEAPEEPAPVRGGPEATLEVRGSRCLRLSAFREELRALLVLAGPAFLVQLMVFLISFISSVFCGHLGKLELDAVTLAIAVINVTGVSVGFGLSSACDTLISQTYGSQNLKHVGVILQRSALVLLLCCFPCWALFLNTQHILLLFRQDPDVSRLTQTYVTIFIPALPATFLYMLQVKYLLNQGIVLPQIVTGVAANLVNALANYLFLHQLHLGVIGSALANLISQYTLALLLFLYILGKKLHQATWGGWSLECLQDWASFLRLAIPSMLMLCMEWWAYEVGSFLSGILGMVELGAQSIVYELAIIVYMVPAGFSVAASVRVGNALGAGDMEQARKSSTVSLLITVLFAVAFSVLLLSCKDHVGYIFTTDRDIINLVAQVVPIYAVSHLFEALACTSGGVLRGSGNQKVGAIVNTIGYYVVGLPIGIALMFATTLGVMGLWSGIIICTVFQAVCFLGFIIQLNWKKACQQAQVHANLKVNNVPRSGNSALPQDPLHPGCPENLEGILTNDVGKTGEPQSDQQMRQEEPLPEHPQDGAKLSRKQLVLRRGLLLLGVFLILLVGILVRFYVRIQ
How it was run: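 Transiently transfected polarized MDCKII cells were preincubated 20 min in Hank's balanced salt solution with 30 mmol/l NH4Cl. Uptake was started by adding creatinine, 31 μmol/l to 20 mmol/l, to the chamber matching the transporter's apical or basolateral expression. Cells were washed four times with ice-cold PBS and extracted in 1:1 acetonitrile:water. Intracellular substrate was counted radiometrically. Kinetic constants were fitted from concentration dependence over n⩾3 independent experiments.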

OAT3 [2] = target: T2, OAT3; details: human OAT3, transiently transfected HEK293 cells; cited from earlier work
OAT2 [3] = target: T4, OAT2 (Homo sapiens, UniProt Q9Y694); test: Creatinine transport by OAT2 in transiently transfected MDCKII cells; assay type: cell-based
T4 sequence (Q9Y694 1-548): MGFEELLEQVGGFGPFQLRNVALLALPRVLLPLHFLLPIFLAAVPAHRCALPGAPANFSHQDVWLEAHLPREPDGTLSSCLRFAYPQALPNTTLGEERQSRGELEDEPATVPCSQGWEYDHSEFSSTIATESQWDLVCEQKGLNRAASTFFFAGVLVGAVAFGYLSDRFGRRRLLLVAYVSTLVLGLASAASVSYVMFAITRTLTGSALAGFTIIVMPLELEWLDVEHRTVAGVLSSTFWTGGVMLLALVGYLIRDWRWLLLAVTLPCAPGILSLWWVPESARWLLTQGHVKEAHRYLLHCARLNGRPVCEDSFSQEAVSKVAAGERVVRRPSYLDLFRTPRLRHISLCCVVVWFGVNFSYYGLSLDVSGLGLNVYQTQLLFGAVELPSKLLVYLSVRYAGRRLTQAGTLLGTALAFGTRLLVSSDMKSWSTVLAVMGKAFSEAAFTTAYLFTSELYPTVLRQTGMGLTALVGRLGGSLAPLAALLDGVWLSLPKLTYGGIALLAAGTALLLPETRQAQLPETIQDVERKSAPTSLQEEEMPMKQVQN

MATE2-K [4] = target: T5, MATE2-K (Homo sapiens, UniProt Q86VL8); test: Creatinine transport by MATE2-K in transiently transfected MDCKII cells; assay type: cell-based
OAT2 [5] = target: T4, OAT2; test: Inhibition of OAT2 transport of 3′,5′-cyclic GMP; assay type: cell-based
[6] = more modest effects, clinical; cited from earlier work
OCT3 = target: T6, OCT3 (Homo sapiens, UniProt O75751); test: Inhibition of OCT3 transport of 1-methyl-4-phenylpyridinium; assay type: cell-based
T6 sequence (O75751 1-556): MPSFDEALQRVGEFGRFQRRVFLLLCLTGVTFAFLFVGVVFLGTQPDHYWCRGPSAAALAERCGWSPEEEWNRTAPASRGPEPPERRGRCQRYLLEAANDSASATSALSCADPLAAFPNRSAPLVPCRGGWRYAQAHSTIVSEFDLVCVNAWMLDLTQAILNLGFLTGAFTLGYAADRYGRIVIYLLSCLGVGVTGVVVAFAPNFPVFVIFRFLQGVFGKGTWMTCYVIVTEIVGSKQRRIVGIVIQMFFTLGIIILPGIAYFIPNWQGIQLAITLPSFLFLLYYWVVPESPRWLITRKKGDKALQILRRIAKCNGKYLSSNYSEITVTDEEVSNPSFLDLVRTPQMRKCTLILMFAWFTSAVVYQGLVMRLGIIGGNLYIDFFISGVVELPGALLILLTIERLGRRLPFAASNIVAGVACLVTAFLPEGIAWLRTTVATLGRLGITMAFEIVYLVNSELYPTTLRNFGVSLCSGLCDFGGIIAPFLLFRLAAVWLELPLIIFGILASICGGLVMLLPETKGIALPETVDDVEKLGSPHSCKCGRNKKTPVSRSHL

MATE2-K [7] = target: T5, MATE2-K; test: Inhibition of MATE2-K transport of tetraethylammonium; assay type: cell-based
[8] = most prominent effects, clinical; cited from earlier work
[9] = substrate: CN1CC(=O)NC1=N; test: Creatinine transport by OCT3 in transiently transfected MDCKII cells; assay type: cell-based, human; details: other: creatinine transport by OCT3, transiently transfected cells
[10] = substrate: CN1CC(=O)NC1=N; test: Creatinine transport by OAT2 in transiently transfected MDCKII cells; assay type: cell-based, human; details: other: creatinine transport by OAT2, transiently transfected cells
[11] = substrate: CN1CC(=O)NC1=N; test: Creatinine transport by OCT2 in transiently transfected MDCKII cells; assay type: cell-based, human; details: other: creatinine transport by OCT2, transiently transfected cells

T5 sequence (Q86VL8 1-566 isoform Q86VL8-3): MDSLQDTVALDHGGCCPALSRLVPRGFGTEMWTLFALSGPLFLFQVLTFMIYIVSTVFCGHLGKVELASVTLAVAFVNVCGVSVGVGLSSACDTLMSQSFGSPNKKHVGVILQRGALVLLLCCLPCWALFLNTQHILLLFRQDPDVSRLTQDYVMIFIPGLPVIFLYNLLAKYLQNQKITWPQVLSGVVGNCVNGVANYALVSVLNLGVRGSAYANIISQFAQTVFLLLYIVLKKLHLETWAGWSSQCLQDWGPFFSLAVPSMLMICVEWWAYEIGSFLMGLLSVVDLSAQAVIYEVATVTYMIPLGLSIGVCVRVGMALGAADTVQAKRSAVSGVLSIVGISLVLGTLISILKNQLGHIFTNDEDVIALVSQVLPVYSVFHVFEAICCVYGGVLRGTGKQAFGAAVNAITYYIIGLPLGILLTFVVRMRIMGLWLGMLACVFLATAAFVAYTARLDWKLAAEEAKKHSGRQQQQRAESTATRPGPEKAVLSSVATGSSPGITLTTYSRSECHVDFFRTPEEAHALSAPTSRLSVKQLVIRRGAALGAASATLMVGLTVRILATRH

In the case of `COc1cc(Cc2cnc(N)nc2N)cc(OC)c1OC` [Trimethoprim, trimethoprim], the IC50 (OCT2) is reported as 68 ± 5.2 µM.

For `CN1CC(=O)NC1=N` [creatinine], the “OAT3-dependent transport of creatinine” value (OAT3 [1]) was “no OAT3-dependent transport of creatinine was observed”, the Vmax (MATE1; creatinine transport by MATE1) was >2 × 10^4 pmol/min per mRNA copy number and the Km (MATE1; human, transiently transfected MDCKII cells expressing MATE1) was over 2000 µM. For the same molecule, the “Increase in creatinine accumulation over mock transfection” value (OAT3 [2]) was 60%, the Vmax (OAT2 [3]; creatinine transport by OAT2) was 117 × 10^4 pmol/min per mRNA copy number and the “Transport rate for OAT2 relative to OCT2” value (OAT2 [3]; physiological creatinine concentration (100 μmol/l), faster than OCT2) was 4.7 fold. The “Transport rate for OAT2 relative to OCT3” value (OAT2 [3]; physiological creatinine concentration (100 μmol/l), faster than OCT3) was 2.3 fold, the Vmax (MATE2-K [4]; creatinine transport by MATE2-K) was >20 × 10^4 pmol/min per mRNA copy number and the Km (MATE2-K [4]; human, transiently transfected MDCKII cells expressing MATE2-K) was over 2000 µM.

For `CC(C)c1nc(CN(C)C(=O)N[C@H](C(=O)N[C@@H](Cc2ccccc2)C[C@H](O)[C@H](Cc2ccccc2)NC(=O)OCc2cncs2)C(C)C)cs1` [Ritonavir, ritonavir], the “Concentration-dependent inhibition of OAT2-dependent transport” value (OAT2 [5]; model substrate, curve could not be generated) was “lack of concentration-dependent inhibition”.

For `Cc1cc(/C=C/C#N)cc(C)c1Nc1ccnc(Nc2ccc(C#N)cc2)n1` [Rilpivirine, rilpivirine], the Serum creatinine increases [6] is given as about 0.1 mg/dL.

`CN/C(=N/CCSCc1nc[nH]c1C)NC#N` [Cimetidine, cimetidine] gave an IC50 (OAT2 [5]) of 72.8 ± 17 µM, an IC50 (OCT3) of 87.7 ± 55.1 µM and an IC50 (OCT2) of 135 ± 16 µM. The IC50 (MATE2-K [7]) was 46.6 ± 7.23 µM and the “Decreases in creatinine clearance” value [8] was 15–34 ml/min per 1.73 m^2.

B1: OCT3 (Homo sapiens) (protein)
chain: MPSFDEALQRVGEFGRFQRRVFLLLCLTGVTFAFLFVGVVFLGTQPDHYWCRGPSAAALAERCGWSPEEEWNRTAPASRGPEPPERRGRCQRYLLEAANDSASATSALSCADPLAAFPNRSAPLVPCRGGWRYAQAHSTIVSEFDLVCVNAWMLDLTQAILNLGFLTGAFTLGYAADRYGRIVIYLLSCLGVGVTGVVVAFAPNFPVFVIFRFLQGVFGKGTWMTCYVIVTEIVGSKQRRIVGIVIQMFFTLGIIILPGIAYFIPNWQGIQLAITLPSFLFLLYYWVVPESPRWLITRKKGDKALQILRRIAKCNGKYLSSNYSEITVTDEEVSNPSFLDLVRTPQMRKCTLILMFAWFTSAVVYQGLVMRLGIIGGNLYIDFFISGVVELPGALLILLTIERLGRRLPFAASNIVAGVACLVTAFLPEGIAWLRTTVATLGRLGITMAFEIVYLVNSELYPTTLRNFGVSLCSGLCDFGGIIAPFLLFRLAAVWLELPLIIFGILASICGGLVMLLPETKGIALPETVDDVEKLGSPHSCKCGRNKKTPVSRSHL
B1 showed a Km [9] of 1320 ± 380 µM.

B2: OAT2 (Homo sapiens) (protein)
chain: MGFEELLEQVGGFGPFQLRNVALLALPRVLLPLHFLLPIFLAAVPAHRCALPGAPANFSHQDVWLEAHLPREPDGTLSSCLRFAYPQALPNTTLGEERQSRGELEDEPATVPCSQGWEYDHSEFSSTIATESQWDLVCEQKGLNRAASTFFFAGVLVGAVAFGYLSDRFGRRRLLLVAYVSTLVLGLASAASVSYVMFAITRTLTGSALAGFTIIVMPLELEWLDVEHRTVAGVLSSTFWTGGVMLLALVGYLIRDWRWLLLAVTLPCAPGILSLWWVPESARWLLTQGHVKEAHRYLLHCARLNGRPVCEDSFSQEAVSKVAAGERVVRRPSYLDLFRTPRLRHISLCCVVVWFGVNFSYYGLSLDVSGLGLNVYQTQLLFGAVELPSKLLVYLSVRYAGRRLTQAGTLLGTALAFGTRLLVSSDMKSWSTVLAVMGKAFSEAAFTTAYLFTSELYPTVLRQTGMGLTALVGRLGGSLAPLAALLDGVWLSLPKLTYGGIALLAAGTALLLPETRQAQLPETIQDVERKSAPTSLQEEEMPMKQVQN
Molecule B2 has a Km [10] of 986 ± 177 µM.

B3: OCT2 (Homo sapiens) (protein)
chain: MPTTVDDVLEHGGEFHFFQKQMFFLLALLSATFAPIYVGIVFLGFTPDHRCRSPGVAELSLRCGWSPAEELNYTVPGPGPAGEASPRQCRRYEVDWNQSTFDCVDPLASLDTNRSRLPLGPCRDGWVYETPGSSIVTEFNLVCANSWMLDLFQSSVNVGFFIGSMSIGYIADRFGRKLCLLTTVLINAAAGVLMAISPTYTWMLIFRLIQGLVSKAGWLIGYILITEFVGRRYRRTVGIFYQVAYTVGLLVLAGVAYALPHWRWLQFTVSLPNFFFLLYYWCIPESPRWLISQNKNAEAMRIIKHIAKKNGKSLPASLQRLRLEEETGKKLNPSFLDLVRTPQIRKHTMILMYNWFTSSVLYQGLIMHMGLAGDNIYLDFFYSALVEFPAAFMIILTIDRIGRRYPWAASNMVAGAACLASVFIPGDLQWLKIIISCLGRMGITMAYEIVCLVNAELYPTFIRNLGVHICSSMCDIGGIITPFLVYRLTNIWLELPLMVFGVLGLVAGGLVLLLPETKGKALPETIEEAENMQRPRKNKEKMIYLQVQKLDIPLN
Molecule B3 has a Km [11] of 1860 ± 370 µM.
